Test results taken from ChEMBL document CHEMBL3751740, “New MKLP-2 inhibitors in the paprotrain series: Design, synthesis and biological evaluations” (Bioorg Med Chem, 2016).

Key:
[1] = system: HT-29; assay: Growth inhibition of human HT-29 cells incubated for 4 days by WST-1 assay; format: functional; settings: HT-29, 96 h
Procedure, shortened: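 Cells were kept at 37 °C under 5% CO2 and plated on day 0 at 500–5000 cells/well. On day 1 they received ten concentrations from 0.0025 to 50 µM (final), in triplicate. On day 4 WST-1 was added, followed by 30 min–4 h incubation and absorbance at 450 nm. GI50 is the concentration killing 50% of cells.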

[2] = molecular target: T1, Kinesin-1 heavy chain (Homo sapiens) (UniProt P33176); assay: Inhibition of porcine brain microtubule-stimulated human recombinant GST-tagged Kif5B ATPase activity at 1 mM by microplate reader in presence of Mg2+ ATP relative to control
T1 sequence (whole entry): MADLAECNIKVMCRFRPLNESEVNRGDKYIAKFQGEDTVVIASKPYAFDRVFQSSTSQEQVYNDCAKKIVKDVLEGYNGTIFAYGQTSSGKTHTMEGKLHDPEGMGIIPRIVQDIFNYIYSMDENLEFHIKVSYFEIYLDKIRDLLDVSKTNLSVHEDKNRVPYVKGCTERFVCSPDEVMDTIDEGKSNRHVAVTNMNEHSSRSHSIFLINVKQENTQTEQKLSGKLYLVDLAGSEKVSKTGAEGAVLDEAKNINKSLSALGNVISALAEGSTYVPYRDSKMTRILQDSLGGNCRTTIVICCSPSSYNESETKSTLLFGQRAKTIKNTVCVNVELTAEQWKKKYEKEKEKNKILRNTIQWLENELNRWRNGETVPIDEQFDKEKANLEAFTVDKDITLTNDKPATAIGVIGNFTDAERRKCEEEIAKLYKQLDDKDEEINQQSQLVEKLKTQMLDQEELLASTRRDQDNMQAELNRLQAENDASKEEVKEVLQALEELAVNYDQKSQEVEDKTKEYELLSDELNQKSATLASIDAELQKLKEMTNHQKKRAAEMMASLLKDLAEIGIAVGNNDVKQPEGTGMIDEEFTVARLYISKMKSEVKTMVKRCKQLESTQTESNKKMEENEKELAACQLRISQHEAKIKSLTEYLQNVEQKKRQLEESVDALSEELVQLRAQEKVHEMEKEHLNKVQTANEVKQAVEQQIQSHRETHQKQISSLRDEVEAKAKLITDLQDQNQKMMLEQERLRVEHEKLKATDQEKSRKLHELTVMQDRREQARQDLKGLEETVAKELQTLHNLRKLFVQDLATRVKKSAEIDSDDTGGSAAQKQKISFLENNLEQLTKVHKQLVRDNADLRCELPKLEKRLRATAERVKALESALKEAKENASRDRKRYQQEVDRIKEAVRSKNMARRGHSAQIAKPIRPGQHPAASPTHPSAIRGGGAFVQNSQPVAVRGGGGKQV
Procedure, shortened: (§1)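 Motor domain at 15 µM final, in 7.5 mM PIPES-NaOH pH 7.0 with […], 10 µM Taxol, ELIPA 1 and 2 reagents and 1.25 mg/mL microtubules. AMP-PNP, a slowly hydrolysable ATP analog and general ATPase inhibitor, tested at 1 mM. Reaction started with 1 mM Mg2+ATP at 22 °C and read kinetically at 360 nm. Run in triplicate.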

[3] = molecular target: T2, Kinesin-like protein KIFC3 (Homo sapiens) (UniProt Q9BVG8); assay: Inhibition of porcine brain microtubule-stimulated human recombinant GST-tagged KIFC3 ATPase activity at 1 mM by microplate reader in presence of Mg2+ ATP relative to control; procedure, shortened: as §1
T2 sequence (whole entry): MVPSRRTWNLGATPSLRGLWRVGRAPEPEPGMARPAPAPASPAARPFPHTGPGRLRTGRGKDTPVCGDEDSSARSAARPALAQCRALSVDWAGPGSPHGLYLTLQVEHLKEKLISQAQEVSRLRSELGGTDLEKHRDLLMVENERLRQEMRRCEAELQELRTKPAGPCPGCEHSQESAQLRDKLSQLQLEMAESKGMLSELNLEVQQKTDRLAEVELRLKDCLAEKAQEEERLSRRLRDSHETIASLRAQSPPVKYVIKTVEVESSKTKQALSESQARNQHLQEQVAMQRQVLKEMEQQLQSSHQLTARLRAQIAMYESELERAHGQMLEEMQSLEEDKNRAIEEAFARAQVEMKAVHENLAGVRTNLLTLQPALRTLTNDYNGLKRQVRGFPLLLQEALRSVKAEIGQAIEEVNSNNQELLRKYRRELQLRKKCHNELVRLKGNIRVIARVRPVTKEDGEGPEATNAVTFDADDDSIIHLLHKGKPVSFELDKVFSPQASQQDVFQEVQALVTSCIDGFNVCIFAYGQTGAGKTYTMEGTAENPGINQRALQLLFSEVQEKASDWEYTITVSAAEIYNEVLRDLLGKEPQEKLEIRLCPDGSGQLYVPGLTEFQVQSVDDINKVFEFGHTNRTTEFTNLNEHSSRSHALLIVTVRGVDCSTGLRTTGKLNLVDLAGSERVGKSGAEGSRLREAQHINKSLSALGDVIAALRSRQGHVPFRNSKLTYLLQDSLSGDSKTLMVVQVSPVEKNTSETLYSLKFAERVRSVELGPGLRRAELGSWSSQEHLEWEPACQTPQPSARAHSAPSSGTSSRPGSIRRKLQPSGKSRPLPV

For COc1ccc2[nH]cc(/C(C#N)=C/c3cccnc3)c2c1, the GI50 [1] was 26.2 µM.
For Nc1ncnc2c1ncn2[C@@H]1O[C@H](COP(=O)(O)OP(=O)(O)NP(=O)(O)O)[C@@H](O)[C@H]1O, the inhibition [2] was over 30% and the inhibition [3] was over 30%.
